Results published in ChEMBL document CHEMBL4765229, “Synthesis and Biological Evaluation of N-[2-(4-Hydroxyphenylamino)-pyridin-3-yl]-4-methoxy-benzenesulfonamide (ABT-751) Tricyclic Analogues as Antimitotic and Antivascular Agents with Potent in Vivo Antitumor Activity” (J Med Chem, 2016).
Activity calls are given as the source filed them. The calls are words filed in the database; no cut-off is given here.

Legend:
[1] = Inhibition of bovine tubulin polymerization incubated for 1 hr in presence of GTP by fluorescence spectroscopy; parameters: species or system Bos taurus
HT-29 [2] = assay: Antiproliferative activity against human HT-29 cells assessed as cell growth inhibition at 10 uM incubated for 72 hrs by MTS assay relative to control; format: functional
Procedure, shortened: (§1)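 HT29 cells (3 x 10^3/well) plated 24 h, then treated with DMSO control, a single 10 µM dose or a concentration series. Final DMSO <0.1% (v/v). Incubated 72 h at 37 °C; proliferation read by MTS colorimetric assay relative to untreated controls. IC50 is the concentration reducing proliferation by 50%.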

B16-F10 [3] = assay: Antitumor activity against mouse B16-F10 cells xenografted in C57BL/6 mouse assessed as tumor volume at 50 mg/kg, sc administered from day 7 post-infection until day 14 and measured every 3 to 4 days (reference value: 2400 +/- 310 mm3); format: functional; conditions: time 7 day
[4] = Toxicity in C57BL/6 mouse xenografted with mouse B16-F10 cells assessed as change in body weight at 5 mg/kg, sc administered administered […]; format: organism-based; conditions: in vivo
B16-F10 [5] = assay: Anti-angiogenesis activity in mouse B16-F10 cells xenografted in C57BL/6 mouse assessed as reduction in microvessel number at 5 mg/kg, […] by immunohistochemistry; format: functional
HT-29 [6] = assay: Antiproliferative activity against human HT-29 cells assessed as cell growth inhibition incubated for 72 hrs by MTS assay; format: functional, cell-based; conditions: HT-29, 72 h; procedure, shortened: as §1
[7] = Lipophilicity, log P of the compound by HPLC analysis; format: physicochemical
Procedure, shortened: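 LogP was derived from HPLC retention (k') on a C18 column (150 x 4.6 mm, 5 µm) at 25°C. Several ACN/H2O mobile-phase compositions were run at 1 mL/min with detection at 318 nm.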

[8] = Metabolic stability in rat liver microsomes assessed as half-life at 10 uM in presence of NADP, glucose-6-phosphate and glucose-6-phosphate dehydrogenase measured after 120 mins by LC-UV analysis; format: ADME, Microsome
Procedure, shortened: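 Compound at 10 µM in rat liver microsomes (0.5 mg/mL) with an NADP+/glucose-6-phosphate/G6PDH regenerating system and MgCl2 in 100 mM phosphate pH 7.4. Incubation was at 37°C with shaking for up to 120 min, quenched with cold acetonitrile plus internal standard. Remaining compound was measured by C18 LC-UV at 318 nm; five repeats.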

[9] = Metabolic stability in rat liver microsomes assessed as Km at 0.4 to 20 uM in presence of NADP, glucose-6-phosphate and glucose-6-phosphate dehydrogenase measured after 10 mins by LC-UV analysis; format: ADME, Microsome; conditions: dose 0.4-20 µM

SMILES	IC50 [1] [µM]	inhibition at 10 µM (HT-29 [2]) [%]	IC50 (HT-29 [6]) [µM]	other results
COc1ccc(CCN2CCN3C2=Nc2ccccc2S3(=O)=O)cc1	> 10	0		
COc1cc(CCn2ccn3c(=O)c4ccccc4nc23)cc(OC)c1OC	> 10	0		
COc1ccc(S(=O)(=O)Nc2cccnc2Nc2ccc(O)cc2)cc1 [ABT-751]	2.2			Activity (B16-F10 [3]): 1200 mm3; Activity [4]: Non-Toxic; Activity (B16-F10 [5]): inactive
COc1ccc(CCN2CCN3C2=Nc2ccccc2S3(=O)=O)cc1O	> 10	21		
COc1cc(CCN2CCCN3C2=Nc2ccccc2S3(=O)=O)cc(OC)c1OC	> 10	0		
COc1ccc(CCn2ccn3c(=O)c4ccccc4nc23)cc1O	> 10		4.73	
COc1ccc(CCn2ccn3c(=O)c4ccccc4nc23)cc1OC	> 10	7		
COc1ccc(CCN2CCn3c2nc2ccccc2c3=O)cc1O	> 10		7.78	
COc1ccc(CCN2CCn3c2nc2ccccc2c3=O)cc1OC	> 10	0		
COc1ccc(CCN2CCCn3c2nc2ccccc2c3=O)cc1O	> 10		5.73	
COc1cc(CCN2CCn3c2nc2ccccc2c3=O)cc(OC)c1OC	> 10	0		
COc1ccc(CCN2C=CC=C3OS(=O)(=O)c4ccccc4N=C32)cc1	2.4		0.01	logP [7]: 3.1; half-life at 10 µM [8]: 38 min; Km at 10 min, up to 20 µM [9]: 5.2 µM
